In ChEMBL document CHEMBL5705901, “Exploiting selective BCL-2 family inhibitors to dissect cell survival dependencies and define improved strategies for cancer therapy” (Sci Transl Med, 2015):

Experiments:
NCI-H1650 [1] = test: Antitumor activity against human NCI-H1650 cells xenografted in SCID-bg mouse assessed as maximum tumor growth inhibition at 7.5 mg/kg, iv administered as single dose relative to control; assay type: functional; conditions: read-out: TGI
Summary of the method: (§1)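 NCI-H1650 NSCLC xenografts, ten mice per group. Arms: vehicle; docetaxel iv once at 7.5 mg/kg; oral agent daily for 14 days at 25 mg/kg; and the two combined. TGImax = 100(1 − Tv/Cv) from mean volumes. TGD = 100(T/C − 1) from median times to reach 1 cm3.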

NCI-H1650 [2] = test: Antitumor activity against human NCI-H1650 cells xenografted in SCID-bg mouse assessed as tumor growth delay at 7.5 mg/kg, iv administered as single dose relative to control; assay type: functional; summary of the method: as §1
MDA-MB-231 [3] = test: Antitumor activity against LC3 positive human MDA-MB-231 cells xenografted in SCID mouse assessed as maximum tumor growth inhibition at 7.5 mg/kg, iv administered as single dose relative to control; assay type: functional; conditions: read-out: TGI
Summary of the method: (§2)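 MDA-MB-231 LC3 metastatic breast cancer xenograft, 10 mice per group, with a vehicle control. Dosing: oral agent 25 mg/kg daily for 14 days; docetaxel 7.5 mg/kg iv once; combination gives both regimens. Mean tumor volumes tracked. TGImax = 100(1 − Tv/Cv) from mean treated vs control volumes. TGD = 100(T/C − 1) from median times to reach 1 cm3.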

MDA-MB-231 [4] = test: Antitumor activity against LC3 positive human MDA-MB-231 cells xenografted in SCID mouse assessed as tumor growth delay at 7.5 mg/kg, iv administered as single dose relative to control; assay type: functional; summary of the method: as §2
[5] = Toxicity in iv dosed SCID-bg mouse assessed as tolerance; assay type: organism-based; conditions: in vivo
[6] = Toxicity in iv dosed SCID-bg mouse assessed as body weight loss relative to control; assay type: organism-based; conditions: in vivo
NCI-H747 [7] = test: Antitumor activity against human NCI-H747 cells xenografted in iv dosed SCID-bg mouse assessed as maximum tumor growth inhibition relative to control; assay type: functional
NCI-H747 [8] = test: Antitumor activity against human NCI-H747 cells xenografted in iv dosed SCID-bg mouse assessed as tumor growth delay relative to control; assay type: functional
Summary of the method: (§3)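 Tumor volume-based endpoints. TGD = 100(T/C − 1), where T and C are the median times for the treated and control groups to reach 1 cm3. Groups were five mice for NCI-H747 and OVCAR-5 and eight for NCI-H358. Docetaxel was given intravenously and the test agent orally.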

[9] = Toxicity in iv dosed SCID mouse assessed as tolerance; assay type: organism-based; conditions: in vivo
A549 [10] = test: Antitumor activity against 3 times passaged human A549 cells xenografted in iv dosed SCID mouse assessed as maximum tumor growth inhibition relative to control; assay type: functional
A549 [11] = test: Antitumor activity against 3 times passaged human A549 cells xenografted in iv dosed SCID mouse assessed as tumor growth delay relative to control; assay type: functional
EBC-1 [12] = test: Antitumor activity against human EBC-1 cells xenografted in iv dosed SCID-bg mouse assessed as maximum tumor growth inhibition relative to control; assay type: functional
EBC-1 [13] = test: Antitumor activity against human EBC-1 cells xenografted in iv dosed SCID-bg mouse assessed as tumor growth delay relative to control; assay type: functional
OVCAR-5 [14] = test: Antitumor activity against human OVCAR-5 xenografted in iv dosed SCID mouse assessed as maximum tumor growth inhibition relative to control; assay type: functional
OVCAR-5 [15] = test: Antitumor activity against human OVCAR-5 xenografted in iv dosed SCID mouse assessed as tumor growth delay relative to control; assay type: functional; summary of the method: as §3
NCI-H358 [16] = test: Antitumor activity against human NCI-H358 cells xenografted in iv dosed SCID mouse assessed as maximum tumor growth inhibition relative to control; assay type: functional
NCI-H358 [17] = test: Antitumor activity against human NCI-H358 cells xenografted in iv dosed SCID mouse assessed as tumor growth delay relative to control; assay type: functional; summary of the method: as §3
[18] = Toxicity in iv dosed SCID mouse assessed as body weight loss relative to control; assay type: organism-based; conditions: in vivo
[19] = Toxicity in Sprague-Dawley rat assessed as inhibition of granulopoiesis by measuring reduction in neutrophil count at 5 mg/kg, iv administered once and measured on day 6 by microscopic analysis relative to control; assay type: organism-based; design: scale not given: the % may be the effect or the level left; conditions: in vivo, 144 h, time 6 day
Summary of the method: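 Male Sprague-Dawley rats, n = 10 per group: docetaxel 5 mg/kg i.v. once, or oral inhibitor daily for 5 days (30, 50 or 7 mg/kg depending on agent), alone or combined with docetaxel, against vehicles. Total neutrophil and platelet counts in blood collected on day 6; Tukey-Kramer test versus vehicle.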

Compound: CC(=O)O[C@@]12CO[C@@H]1C[C@H](O)[C@@]1(C)C(=O)[C@H](O)C3=C(C)[C@@H](OC(=O)[C@H](O)[C@@H](NC(=O)OC(C)(C)C)c4ccccc4)C[C@@](O)([C@@H](OC(=O)c4ccccc4)[C@H]21)C3(C)C [DOCETAXEL ANHYDROUS]
- inhibition in vivo at 7.5 mg/kg (NCI-H1650 [1]): 82%
- Activity (NCI-H1650 [2]): 52%
- inhibition in vivo at 7.5 mg/kg (MDA-MB-231 [3]): 73%
- Activity (MDA-MB-231 [4]): 82%
- Activity [5]: Non-Toxic
- Activity [6]: < 9%
- TGI (NCI-H747 [7]): 52%
- Activity (NCI-H747 [8]): 113%
- Activity [9]: Non-Toxic
- TGI (A549 [10]): 71%
- Activity (A549 [11]): 108%
- TGI (EBC-1 [12]): 76%
- Activity (EBC-1 [13]): 44%
- TGI (OVCAR-5 [14]): 39%
- Activity (OVCAR-5 [15]): 54%
- TGI (NCI-H358 [16]): 58%
- Activity (NCI-H358 [17]): 47%
- Activity [18]: < 9%
- Activity [19]: 61%
